Tests used:
[1] = Inhibition of Aurk mouse L929sA cells transfected with human Fas assessed as increase in nuclear area after 24 hrs in presence of TNF by Hoechst 33342 staining-based microscopic assay
Procedure, shortened: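 L929sAhFAS cells treated with compound; mean nuclear area is measured and fitted as a sigmoidal dose–response curve.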

[2] = target: T1, Receptor-interacting serine/threonine-protein kinase 1 (Mus musculus) (UniProt Q60855); test: Inhibition of RIPK1 in mouse L929sA cells transfected with human Fas assessed as inhibition in TNF-induced necroptosis at 3 uM pretreated for 0.5 hrs followed by TNF and zVAD.fmk addition measured after 3 hrs by Hoechst 33342/propidium iodide staining-based assay relative to control; type: cell-based
T1 sequence (whole entry): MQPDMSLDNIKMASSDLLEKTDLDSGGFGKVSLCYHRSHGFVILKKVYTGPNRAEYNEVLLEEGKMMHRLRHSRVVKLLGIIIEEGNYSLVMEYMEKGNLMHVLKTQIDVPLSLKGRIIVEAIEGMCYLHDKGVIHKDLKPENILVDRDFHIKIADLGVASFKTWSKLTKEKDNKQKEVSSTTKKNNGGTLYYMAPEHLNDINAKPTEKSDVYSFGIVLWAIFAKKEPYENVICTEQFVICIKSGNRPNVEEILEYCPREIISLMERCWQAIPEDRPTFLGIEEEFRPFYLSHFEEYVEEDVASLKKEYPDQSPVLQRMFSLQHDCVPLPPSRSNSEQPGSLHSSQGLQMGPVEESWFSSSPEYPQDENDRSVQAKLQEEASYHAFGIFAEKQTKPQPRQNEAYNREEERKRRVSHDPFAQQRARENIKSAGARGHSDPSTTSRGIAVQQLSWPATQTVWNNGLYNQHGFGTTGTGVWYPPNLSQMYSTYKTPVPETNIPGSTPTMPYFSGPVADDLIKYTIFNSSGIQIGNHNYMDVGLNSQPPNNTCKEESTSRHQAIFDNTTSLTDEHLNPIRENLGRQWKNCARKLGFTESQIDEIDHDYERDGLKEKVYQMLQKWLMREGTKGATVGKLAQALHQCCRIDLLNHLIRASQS

[3] = target: T1, Receptor-interacting serine/threonine-protein kinase 1 (Mus musculus); test: Inhibition of RIPK1 in mouse L929sA cells transfected with human Fas assessed as inhibition in TNF-induced necroptosis at 3 uM pretreated for 24 hrs followed by TNF and zVAD.fmk addition measured after 3 hrs by Hoechst 33342/propidium iodide staining-based assay relative to control; type: cell-based
[4] = Inhibition of Aurk mouse L929sA cells transfected with human Fas assessed as reduction in cell growth after 24 hrs in presence of TNF by Hoechst 33342 staining-based microscopic assay
Procedure, shortened: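 L929sAhFAS cells exposed to compound; total cell number is counted after 24 h. IC50 is fitted from a dose–response curve of cell growth.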

[5] = test system: Aurk (Aurora kinase); test: Inhibition of Aurk in mouse L929sA cells transfected with human Fas assessed as reduction in cell growth at 3 uM after 24 hrs in presence of TNF by Hoechst 33342 staining-based microscopic assay relative to control
[6] = test system: Aurk (Aurora kinase); test: Inhibition of Aurk in mouse L929sA cells transfected with human Fas assessed as increase in nuclear area at 3 uM after 24 hrs in presence of TNF by Hoechst 33342 staining-based microscopic assay relative to control; type: cell-based

Structure (SMILES)	IC50 [1] [nM]	inhibition [2] [%]	inhibition [3] [%]	IC50 [4] [nM]	inhibition at 24 h, 3 µM [5] [%]	inhibition at 24 h, 3 µM [6] [%]
Cc1[nH]nc(Nc2nc(Sc3ccc(NC(=O)C4CC4)cc3)nc(N3CCN(C)CC3)n2)c1C	> 3000	< 50	< 50	> 3000	< 50	< 50
Cc1[nH]nc(Nc2cc(N3CCCCC3)nc(Nc3ccc(NC(=O)C4CCCCC4)cc3)n2)c1C	> 3000	< 50	< 50	> 3000	< 50	< 50
Cc1cc(Nc2nc(Nc3ccc(NC(=O)C4CCCCC4)cc3)nc(N3CCN(C)CC3)n2)n[nH]1	> 3000	< 50	< 50	> 3000	< 50	< 50
Cc1cc(Nc2cc(N3CCN(C)CC3)nc(Nc3ccc(NC(=O)C4CCCCC4)cc3)n2)n[nH]1	> 3000			> 3000	< 50	< 50
Cc1[nH]nc(Nc2cc(N3CCOCC3)nc(Nc3ccc(NC(=O)C4CC4)cc3)n2)c1C	> 3000	< 50	< 50	> 3000	< 50	< 50
Cc1[nH]nc(Nc2cc(N3CCN(C)CC3)nc(Nc3ccc(NC(=O)C4CC4)cc3)n2)c1C	> 3000	< 50	< 50	> 3000	< 50	< 50
Cc1cc(Nc2nc(Sc3ccc(NC(=O)C4CC4)cc3)nc(N3CCOCC3)n2)n[nH]1	> 3000			> 3000	< 50	< 50
Cc1cc(Nc2nc(Nc3ccc(NC(=O)C4CC4)cc3)nc(N3CCCCC3)n2)n[nH]1	> 3000	< 50	< 50	> 3000	< 50	< 50
Cc1[nH]nc(Nc2nc(Nc3ccc(NC(=O)C4CCCCC4)cc3)nc(N3CCOCC3)n2)c1C	> 3000	< 50	< 50	> 3000	< 50	< 50
Cc1[nH]nc(Nc2nc(Sc3ccc(NC(=O)C4CCCCC4)cc3)nc(N3CCN(C)CC3)n2)c1C	> 3000	< 50	< 50	> 3000	< 50	< 50
Cc1cc(Nc2nc(Sc3ccc(NC(=O)C4CC4)cc3)nc(N3CCCCC3)n2)n[nH]1	> 3000	< 50	< 50	> 3000	< 50	< 50
Cc1cc(Nc2cc(N3CCOCC3)nc(Sc3ccc(NC(=O)C4CC4)cc3)n2)n[nH]1	1040			1000		
Cc1[nH]nc(Nc2cc(N3CCCCC3)nc(Sc3ccc(NC(=O)C4CCCCC4)cc3)n2)c1C	> 3000	< 50	< 50	> 3000	< 50	< 50
Cc1cc(Nc2cc(N3CCCCC3)nc(Sc3ccc(NC(=O)C4CCCCC4)cc3)n2)n[nH]1	> 3000			813		< 50
Cc1cc(Nc2nc(Sc3ccc(NC(=O)C4CCCCC4)cc3)nc(N3CCOCC3)n2)n[nH]1	> 3000	< 50		2170		< 50
Cc1cc(Nc2nc(Nc3ccc(NC(=O)C4CCCCC4)cc3)nc(N3CCCCC3)n2)n[nH]1	> 3000	< 50	< 50	> 3000	< 50	< 50
Cc1[nH]nc(Nc2cc(N3CCOCC3)nc(Nc3ccc(NC(=O)C4CCCCC4)cc3)n2)c1C	> 3000	< 50	< 50	> 3000	< 50	< 50
Cc1cc(Nc2nc(Sc3ccc(NC(=O)C4CCCCC4)cc3)nc(N3CCCCC3)n2)n[nH]1	> 3000	< 50	< 50	> 3000	< 50	< 50

Structure (SMILES)	IC50 [1] [nM]	inhibition [2] [%]	inhibition [3] [%]	IC50 [4] [nM]	inhibition at 24 h, 3 µM [5] [%]	inhibition at 24 h, 3 µM [6] [%]
CCN1CCN(c2cc(Nc3n[nH]c(C)c3C)nc(Sc3ccc(NC(=O)C4CC4)cc3)n2)CC1	> 3000	< 50	< 50	> 3000	< 50	< 50
Cc1[nH]nc(Nc2cc(N3CCN(C)CC3)nc(Sc3ccc(NC(=O)C4CCCCC4)cc3)n2)c1C	> 3000	< 50	< 50	> 3000	< 50	< 50
Cc1cc(Nc2cc(N3CCCCC3)nc(Sc3ccc(NC(=O)C4CC4)cc3)n2)n[nH]1	1000			1320		
Cc1cc(Nc2nc(Sc3ccc(NC(=O)C4CC4)cc3)nc(N3CCN(C)CC3)n2)n[nH]1	800	< 50		440		
Cc1cc(Nc2nc(Nc3ccc(NC(=O)C4CC4)cc3)nc(N3CCN(C)CC3)n2)n[nH]1	> 3000	< 50	< 50	> 3000	< 50	< 50
Cc1cc(Nc2cc(N3CCN(C)CC3)nc(Sc3ccc(NC(=O)C4CCCCC4)cc3)n2)n[nH]1	> 3000	< 50	< 50	< 600		< 50
Cc1[nH]nc(Nc2cc(N3CCOCC3)nc(Sc3ccc(NC(=O)C4CCCCC4)cc3)n2)c1C	> 3000	< 50	< 50	> 3000	< 50	< 50
Cc1cc(Nc2cc(N3CCOCC3)nc(Nc3ccc(NC(=O)C4CCCCC4)cc3)n2)n[nH]1	> 3000			2250		< 50
Cc1cc(Nc2cc(N3CCCCC3)nc(Nc3ccc(NC(=O)C4CCCCC4)cc3)n2)n[nH]1	> 3000	< 50		> 3000	< 50	< 50
Cc1[nH]nc(Nc2cc(N3CCN(C)CC3)nc(Nc3ccc(NC(=O)C4CCCCC4)cc3)n2)c1C	> 3000	< 50	< 50	> 3000	< 50	< 50
Cc1[nH]nc(Nc2nc(Sc3ccc(NC(=O)C4CC4)cc3)nc(N3CCOCC3)n2)c1C	> 3000	< 50	< 50	> 3000	< 50	< 50
Cc1[nH]nc(Nc2nc(Nc3ccc(NC(=O)C4CCCCC4)cc3)nc(N3CCN(C)CC3)n2)c1C	> 3000	< 50	< 50	> 3000	< 50	< 50
Cc1[nH]nc(Nc2nc(Nc3ccc(NC(=O)C4CCCCC4)cc3)nc(N3CCCCC3)n2)c1C	> 3000	< 50	< 50	> 3000	< 50	< 50
Cc1[nH]nc(Nc2nc(Sc3ccc(NC(=O)C4CCCCC4)cc3)nc(N3CCCCC3)n2)c1C	> 3000	< 50	< 50	> 3000	< 50	< 50
Cc1cc(Nc2nc(Nc3ccc(NC(=O)C4CC4)cc3)nc(N3CCOCC3)n2)n[nH]1	> 3000			> 3000	< 50	< 50
Cc1cc(Nc2nc(Nc3ccc(NC(=O)C4CCCCC4)cc3)nc(N3CCOCC3)n2)n[nH]1	> 3000	< 50	< 50	2300		< 50
Cc1cc(Nc2cc(N3CCOCC3)nc(Sc3ccc(NC(=O)C4CCCCC4)cc3)n2)n[nH]1	< 600			214		

From ChEMBL document CHEMBL4043285 (J Med Chem, 2018)
